Experimental data: paper PMC10906133 (Journal of Enzyme Inhibition and Medicinal Chemistry, 2024)

Experiments:
[1] = tested on: iNOS, COX2, IL-6 and TNF-α protein expression; assay: Western blot of inflammatory protein expression in LPS-treated RAW264.7 cells; type: cell-based; conditions: RAW264.7, 2, 1, 0.5 µM 1 h, then LPS 500 ng/mL 24 h
Summary of the method: (§1)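 RAW264.7 cells (2 × 10^6/well) were cultured overnight, pretreated 1 h with test compound at 2, 1 or 0.5 µM, then stimulated with LPS 0.5 µg/mL. Lysis was in RIPA, followed by SDS-PAGE and PVDF transfer. Primary antibodies (1:1000) were applied overnight at 4 °C, then HRP secondary for 1 h, with ECL detection and β-actin reference. Three repeats; densitometry given as mean ± SD.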

[2] = tested on: p-p38, p-ERK and p-JNK (MAPK signalling pathway); assay: Western blot of MAPKs signalling pathway in LPS-treated RAW264.7 cells; type: cell-based; conditions: RAW264.7, 2, 1, 0.5 µM 1 h, then LPS 500 ng/mL 30 min
[3] = tested on: DSS-induced acute colitis in mice; assay: DSS-induced acute colitis model in mice; type: in vivo, C57BL/6 mice; conditions: for MPO in colon tissue: day 7, E2 20 mg/kg, sulfasalazine 200 mg/kg, oral
Summary of the method: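 Male C57BL/6 mice (16–18 g; n=10 per group) received 5% (wt/vol) DSS in drinking water on days 1–7. Test compound (10 or 20 mg/kg) or sulfasalazine 200 mg/kg was given by gavage in 0.5% CMC-Na on days 1–7; control groups received vehicle. Weight, stool and DAI were scored daily. On day 8: serum ELISA (TNF-α, IL-1β, IL-6), colon length, histology, and colon MPO. Values are mean ± SEM.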

[4] = tested on: phosphorylation of IκB and p65 (NF-κB signalling pathway); assay: Western blot of NF-κB signalling pathway in LPS-treated RAW264.7 cells; type: cell-based; conditions: RAW264.7, 2, 1, 0.5 µM 1 h, then LPS 500 ng/mL 30 min
Summary of the method: as §1

Row | SMILES | Expression of iNOS, COX2, IL-6 and TNF-α protein [1] | Expression of p-p38, p-ERK and p-JNK [2] | DSS treatment-induced shortening of colon length ([3]; 5% DSS days 1-7, oral E2 10 and 20 mg/kg) | Histopathological symptoms of colon ([3]; 5% DSS days 1-7, oral E2, vs model group) | Levels of COX-2, p-NF-κB and p-Stat3 expression in colon (Western blot) ([3]; DSS-treated mice, oral E2) | Levels of TNF-α, IL-1β and IL-6 in serum (ELISA) ([3]; DSS-treated mice, oral E2) | mRNA expression levels of TNF-α, IL-1β, IL-6, iNOS, COX-2 and TLR4 in colon tissue ([3]; DSS-treated mice, oral E2, RT-qPCR) | MPO in colon tissue [3] | Phosphorylation of IκB and p65 proteins [4]
1 | C#CCOc1ccc(/C=C/c2cc(OC)cc(OC)c2-c2cnnn2C(=O)NCCC)cc1 [E2] | significantly inhibited | inhibits the expression of p-p38, p-ERK, and p-JNK in a dose-dependent manner | significantly attenuated | significantly improved these symptoms | decreased | significantly decreased | alleviated | significantly reduced | inhibited
2 | O=C(O)c1cc(/N=N/c2ccc(S(=O)(=O)Nc3ccccn3)cc2)ccc1O [sulfasalazine, Sulfasalazine, reference compound] | – | – | – | – | – | – | – | significantly reduced | –
